Assay results from ChEMBL document CHEMBL4689842, “EUbOPEN Chemogenomics Library wave 1” (2021).

System: Fibroblast
Experiment: Multiplex assay against human fibroblast
Format: toxicity, cell-based
How it was run: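 Live cells were stained at seeding with Hoechst33342, BioTracker Green Microtubule Cytoskeleton Dye, MitoTracker Red and Annexin V Alexa Fluor 680, then imaged on a CQ1 microscope at 37°C and 5% CO2 after compound addition. CellPathfinder machine-learning gating split cells into Hoechst high-intensity objects or normal cells. Normal cells were split into healthy, pyknosed or fragmented nuclei, and pyknosed cells into mitotic or apoptotic. Tubulin, mitochondrial-mass and membrane-permeability phenotypes are per cents of healthy-nucleus cells.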

[1] = 12 h, 1 µM, compound concentration 1 uM, replicate 1
[2] = 12 h, 1 µM, compound concentration 1 uM, replicate 2
[3] = 12 h, 10 µM, compound concentration 10 uM, replicate 1
[4] = 12 h, 10 µM, compound concentration 10 uM, replicate 2
[5] = 24 h, 1 µM, compound concentration 1 uM, replicate 1
[6] = 24 h, 1 µM, compound concentration 1 uM, replicate 2
[7] = 24 h, 10 µM, compound concentration 10 uM, replicate 1
[8] = 24 h, 10 µM, compound concentration 10 uM, replicate 2
[9] = 48 h, 1 µM, compound concentration 1 uM, replicate 1
[10] = 48 h, 1 µM, compound concentration 1 uM, replicate 2
[11] = 48 h, 10 µM, compound concentration 10 uM, replicate 1
[12] = 48 h, 10 µM, compound concentration 10 uM, replicate 2

## C=CC(=O)Nc1cccc(C(=O)Nc2ccc(Nc3cc(-c4[nH]c(SC)nc4C)ccn3)cc2)c1
[1]
  Population Apoptotic (%): 69%
  Population Fragmented Nuclei (%): 23%
  Population Healthy Nuclei (%): 43%
  Population Hoechst High Intensity Objects (%): 11%
  Population Membrane Permeable-Phenotype (%): 28%
  Population Mitochondria Different-Phenotype (%): 8%
  Population Mitotic Cells (%): 30%
  Population Normal (%): 88%
  Population Pyknosed Nuclei (%): 33%
  Population Tubulin-Different-Phenotype (%): 36%
  Total Cell Count: 131
[2]
  Population Apoptotic (%): 0%
  Population Fragmented Nuclei (%): 2%
  Population Healthy Nuclei (%): 94%
  Population Hoechst High Intensity Objects (%): 14%
  Population Membrane Permeable-Phenotype (%): 0%
  Population Mitochondria Different-Phenotype (%): 7%
  Population Mitotic Cells (%): 100%
  Population Normal (%): 85%
  Population Pyknosed Nuclei (%): 2%
  Population Tubulin-Different-Phenotype (%): 23%
  Total Cell Count: 112
[3]
  Population Apoptotic (%): 50%
  Population Fragmented Nuclei (%): 27%
  Population Healthy Nuclei (%): 50%
  Population Hoechst High Intensity Objects (%): 19%
  Population Membrane Permeable-Phenotype (%): 18%
  Population Mitochondria Different-Phenotype (%): 13%
  Population Mitotic Cells (%): 50%
  Population Normal (%): 80%
  Population Pyknosed Nuclei (%): 22%
  Population Tubulin-Different-Phenotype (%): 29%
  Total Cell Count: 109
[4]
  Population Apoptotic (%): 40%
  Population Fragmented Nuclei (%): 6%
  Population Healthy Nuclei (%): 83%
  Population Hoechst High Intensity Objects (%): 18%
  Population Membrane Permeable-Phenotype (%): 7%
  Population Mitochondria Different-Phenotype (%): 12%
  Population Mitotic Cells (%): 60%
  Population Normal (%): 81%
  Population Pyknosed Nuclei (%): 10%
  Population Tubulin-Different-Phenotype (%): 12%
  Total Cell Count: 78
[5]
  Population Apoptotic (%): 60%
  Population Fragmented Nuclei (%): 20%
  Population Healthy Nuclei (%): 55%
  Population Hoechst High Intensity Objects (%): 13%
  Population Membrane Permeable-Phenotype (%): 29%
  Population Mitochondria Different-Phenotype (%): 3%
  Population Mitotic Cells (%): 39%
  Population Normal (%): 86%
  Population Pyknosed Nuclei (%): 24%
  Population Tubulin-Different-Phenotype (%): 34%
  Total Cell Count: 134
[6]
  Population Apoptotic (%): 37%
  Population Fragmented Nuclei (%): 3%
  Population Healthy Nuclei (%): 87%
  Population Hoechst High Intensity Objects (%): 4%
  Population Membrane Permeable-Phenotype (%): 2%
  Population Mitochondria Different-Phenotype (%): 10%
  Population Mitotic Cells (%): 62%
  Population Normal (%): 95%
  Population Pyknosed Nuclei (%): 8%
  Population Tubulin-Different-Phenotype (%): 25%
  Total Cell Count: 122
[7]
  Population Apoptotic (%): 30%
  Population Fragmented Nuclei (%): 32%
  Population Healthy Nuclei (%): 43%
  Population Hoechst High Intensity Objects (%): 13%
  Population Membrane Permeable-Phenotype (%): 20%
  Population Mitochondria Different-Phenotype (%): 4%
  Population Mitotic Cells (%): 69%
  Population Normal (%): 86%
  Population Pyknosed Nuclei (%): 23%
  Population Tubulin-Different-Phenotype (%): 30%
  Total Cell Count: 113
[8]
  Population Apoptotic (%): 40%
  Population Fragmented Nuclei (%): 5%
  Population Healthy Nuclei (%): 85%
  Population Hoechst High Intensity Objects (%): 11%
  Population Membrane Permeable-Phenotype (%): 8%
  Population Mitochondria Different-Phenotype (%): 14%
  Population Mitotic Cells (%): 60%
  Population Normal (%): 88%
  Population Pyknosed Nuclei (%): 9%
  Population Tubulin-Different-Phenotype (%): 12%
  Total Cell Count: 95
[9]
  Population Apoptotic (%): 62%
  Population Fragmented Nuclei (%): 25%
  Population Healthy Nuclei (%): 50%
  Population Hoechst High Intensity Objects (%): 11%
  Population Membrane Permeable-Phenotype (%): 34%
  Population Mitochondria Different-Phenotype (%): 3%
  Population Mitotic Cells (%): 37%
  Population Normal (%): 88%
  Population Pyknosed Nuclei (%): 23%
  Population Tubulin-Different-Phenotype (%): 25%
  Total Cell Count: 129
[10]
  Population Apoptotic (%): 100%
  Population Fragmented Nuclei (%): 36%
  Population Healthy Nuclei (%): 61%
  Population Hoechst High Intensity Objects (%): 17%
  Population Membrane Permeable-Phenotype (%): 28%
  Population Mitochondria Different-Phenotype (%): 2%
  Population Mitotic Cells (%): 0%
  Population Normal (%): 82%
  Population Pyknosed Nuclei (%): 1%
  Population Tubulin-Different-Phenotype (%): 20%
  Total Cell Count: 69
[11]
  Population Apoptotic (%): 43%
  Population Fragmented Nuclei (%): 37%
  Population Healthy Nuclei (%): 47%
  Population Hoechst High Intensity Objects (%): 12%
  Population Membrane Permeable-Phenotype (%): 11%
  Population Mitochondria Different-Phenotype (%): 0%
  Population Mitotic Cells (%): 56%
  Population Normal (%): 87%
  Population Pyknosed Nuclei (%): 14%
  Population Tubulin-Different-Phenotype (%): 23%
  Total Cell Count: 123
[12]
  Population Apoptotic (%): 100%
  Population Fragmented Nuclei (%): 36%
  Population Healthy Nuclei (%): 57%
  Population Hoechst High Intensity Objects (%): 13%
  Population Membrane Permeable-Phenotype (%): 20%
  Population Mitochondria Different-Phenotype (%): 3%
  Population Mitotic Cells (%): 0%
  Population Normal (%): 86%
  Population Pyknosed Nuclei (%): 5%
  Population Tubulin-Different-Phenotype (%): 27%
  Total Cell Count: 118
